In brackets after ≈: the same amount, converted by molar mass. Activity calls are given as the source filed them. The rule behind the calls is not given here.
Key:
HeLa [1] = assay: Cytotoxicity against HeLa cells by MTS assay at 12.5 uM measured as percentage survival; type: functional, Homo sapiens
Procedure, shortened: (§1)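 HeLa cells were exposed to the compound at three concentrations (12.5, 25 and 50 µM). Viability was read by MTS assay and expressed as % survival.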

Pseudomonas aeruginosa = assay: Antibacterial activity against permeability barrier deficient Pseudomonas aeruginosa Z61; type: functional
Procedure, shortened: (§2)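 MIC by broth dilution following NCCLS standard M7-A4 for aerobically growing bacteria, reported in µg/mL. Strains were S. aureus RN4220, tolC-deficient hypersusceptible E. coli LBB925, and permeability-barrier-deficient P. aeruginosa Z61.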

Staphylococcus aureus [2] = assay: Antibacterial activity against Staphylococcus aureus RN4220; type: functional; procedure, shortened: as §2
HeLa [3] = assay: Cytotoxicity against HeLa cells by MTS assay at 25 uM measured as percentage survival; type: functional, Homo sapiens; procedure, shortened: as §1
HeLa [4] = assay: Cytotoxicity against HeLa cells by MTS assay at 50 uM measured as percentage survival; type: functional, Homo sapiens; procedure, shortened: as §1
Replicative DNA helicase = target: T1, Replicative DNA helicase (Pseudomonas aeruginosa (strain ATCC 15692 / PAO1 / 1C / PRS 101 / LMG12228), UniProt Q9HUN3); assay: Inhibition of Pseudomonas aeruginosa DnaB helicase
T1 sequence (Q9HUN3 whole entry): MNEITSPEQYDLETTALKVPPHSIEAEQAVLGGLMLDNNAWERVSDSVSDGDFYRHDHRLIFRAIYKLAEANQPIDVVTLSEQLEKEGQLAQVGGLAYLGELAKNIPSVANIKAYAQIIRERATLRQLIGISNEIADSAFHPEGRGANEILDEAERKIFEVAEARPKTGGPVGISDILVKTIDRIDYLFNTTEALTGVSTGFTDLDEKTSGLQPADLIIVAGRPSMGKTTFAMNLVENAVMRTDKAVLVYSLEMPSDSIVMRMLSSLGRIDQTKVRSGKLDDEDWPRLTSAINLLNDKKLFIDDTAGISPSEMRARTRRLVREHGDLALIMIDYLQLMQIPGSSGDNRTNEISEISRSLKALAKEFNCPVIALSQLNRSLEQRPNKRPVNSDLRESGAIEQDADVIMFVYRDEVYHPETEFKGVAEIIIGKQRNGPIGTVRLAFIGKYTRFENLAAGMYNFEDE

Escherichia coli = assay: Antibacterial activity against tolC deficient Escherichia coli LBB925; type: functional; procedure, shortened: as §2
Staphylococcus aureus [5] = assay: Antibacterial activity against Staphylococcus aureus infected in mouse at 0.2 mL; type: functional, organism-based

| Structure (SMILES) | MIC (Pseudomonas aeruginosa) [µg/mL] | MIC (Staphylococcus aureus [2]) [µg/mL] | IC50 (Replicative DNA helicase) [µM] | MIC (Escherichia coli) [µg/mL] | Activity (HeLa [1]) [%] | Activity (HeLa [3]) [%] | Activity (HeLa [4]) [%] | Activity (Staphylococcus aureus [5]) |
| --- | --- | --- | --- | --- | --- | --- | --- | --- |
| Clc1cccc(Nc2nc(Nc3cccc(Cl)c3)nc(Nc3cccc(Cl)c3)n2)c1 | > 128 | > 128 | 31 | > 128 | 74 | 83 | 64 |  |
| Fc1ccc(Nc2nc(NCCN3CCOCC3)nc(Nc3ccc(F)cc3)n2)cc1 |  |  | > 100 |  |  |  |  |  |
| O=[N+]([O-])c1ccc(Nc2nc(NCCN3CCOCC3)nc(Nc3ccc(Cl)cc3)n2)cc1 | > 128 | 4 (≈ 8.49 µM) | 5 | > 128 | 78 | 19 | 10 | inactive |
| c1ccc(Nc2nc(NCCN3CCOCC3)nc(Nc3ccccc3)n2)cc1 |  |  | > 100 |  |  |  |  |  |
| Clc1ccc(Nc2nc(NCCN3CCOCC3)nc(Nc3ccc(Cl)cc3)n2)cc1 | > 128 | 4 (≈ 8.69 µM) | 20 | > 128 | 103 | 90 | 6 | inactive |
| CC(=O)c1ccc(Nc2nc(Nc3ccc(Br)cc3)nc(Nc3ccc(Br)cc3)n2)cc1 | > 64 | > 64 | 6 | > 64 |  |  |  |  |
| OCCN1CCN(c2nc(Nc3ccc(F)cc3)nc(Nc3ccc(F)cc3)n2)CC1 | > 128 | 64 (≈ 150 µM) | 23 | 32 (≈ 74.9 µM) | 101 | 104 | 51 |  |
| CN1CCN(c2nc(Nc3ccc(F)cc3)nc(Nc3ccc(F)cc3)n2)CC1 | > 128 | 32 (≈ 80.5 µM) | 22 | 16 (≈ 40.3 µM) | 100 | 64 | 11 |  |
| Clc1ccc(Nc2nc(NCCN3CCOCC3)nc(Nc3ccccc3)n2)cc1 | > 128 | 64 (≈ 150 µM) | 65 | 16 (≈ 37.6 µM) | 98 | 74 | 14 |  |
| COc1ccc(Nc2nc(NCCN3CCOCC3)nc(Nc3ccc(OC)cc3)n2)cc1 |  |  | > 100 |  |  |  |  |  |

Now from value to molecule, other results behind:

| MIC (Pseudomonas aeruginosa) [µg/mL] | MIC (Staphylococcus aureus [2]) [µg/mL] | IC50 (Replicative DNA helicase) [µM] | MIC (Escherichia coli) [µg/mL] | Structure (SMILES) | Activity (HeLa [1]) [%] | Activity (HeLa [3]) [%] | Activity (HeLa [4]) [%] | Activity (Staphylococcus aureus [5]) |
| --- | --- | --- | --- | --- | --- | --- | --- | --- |
| > 128 | > 128 | 5 | > 128 | Fc1ccc(Nc2nc(Nc3ccc(F)c(F)c3)nc(N3CCN(CCOc4ccccc4)CC3)n2)cc1F | 97 | 100 | 99 |  |
| > 128 | > 128 | 6 | > 128 | Fc1ccc(Nc2nc(Nc3ccc(F)c(F)c3)nc(N3CCN(Cc4ccccc4)CC3)n2)cc1F | 96 | 99 | 97 |  |
| > 128 | 16 (≈ 34.5 µM) | 19 | 16 (≈ 34.5 µM) | Fc1ccc(Nc2nc(NCCN3CCOCC3)nc(Nc3ccc(F)c(F)c3)n2)cc1F | 101 | 91 | 47 |  |
| > 128 | 4 (≈ 8.41 µM) | 5 | > 128 | CC(C)CN1CCN(c2nc(Nc3ccc(F)c(F)c3)nc(Nc3ccc(F)c(F)c3)n2)CC1 | 99 | 99 | 86 |  |
| > 128 | 16 (≈ 34.5 µM) | 18 | 16 (≈ 34.5 µM) | OCCN1CCN(c2nc(Nc3ccc(F)c(F)c3)nc(Nc3ccc(F)c(F)c3)n2)CC1 | 80 | 91 | 47 |  |

Reference: ChEMBL document CHEMBL1138995, “Triaminotriazine DNA helicase inhibitors with antibacterial activity” (Bioorg Med Chem Lett, 2006)
